Activity calls are given as the source filed them. No cut-off for these calls is given here.
Tests used:
Type in all cases: cell-based
[1] = biological target: T1, Transient receptor potential cation channel subfamily A member 1 (Homo sapiens, UniProt O75762); assay: Agonist activity at human TRPA1 expressed in HEK293 cells assessed as increase in calcium influx by FLIPR analysis
In short: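 Stably transfected hTRPA1-HEK293 cells plated on poly-D-lysine at 12500 cells per well, grown 48 h, loaded with 2 µM Fluo-4AM for 45 min in the dark at room temperature. Assayed in isotonic HEPES buffer (pH 7.4) on a plate reader, ex 485/em 538 nm. Compound added at 20 s, calcimycin at 180 s. ΔRFU taken as % calcimycin after DMSO subtraction. Three independent experiments.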

[2] = test system: Transient receptor potential cation channel subfamily A member 1 (Homo sapiens), O75762 [C621A]; assay: Agonist activity at human TRPA1 […] mutant expressed in HEK293 cells assessed as Ca2+ influx at 1 uM by fluorescence assay
[3] = test system: Transient receptor potential cation channel subfamily A member 1 (Homo sapiens), O75762 [F909A]; assay: Agonist activity at human TRPA1 Phe909Ala mutant expressed in HEK293 cells assessed as Ca2+ influx at 1 uM by fluorescence assay
In short: (§1)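 HEK293 cells stably expressing hTRPA1 point mutants (C621A, F909A or F944A), single-cell cloned under G418 selection. Cells plated on poly-D-lysine for 48 h, loaded with Fluo-4AM 2 µM for 45 min at room temperature. FlexStation read (ex 485/em 538 nm): 20 s baseline, compound added, calcimycin added at 180 s. Response expressed as % calcimycin from ΔRFU, vehicle-subtracted, and compared with wild-type hTRPA1 cells.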

[4] = biological target: T1, Transient receptor potential cation channel subfamily A member 1; assay: Agonist activity at human TRPA1 expressed in HEK293 cells assessed as increase in calcium influx by Fluo-4-AM dye based fluorescence assay; conditions: read-out: EC50
In short: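 Stably transfected hTRPA1- or hTRPM8-HEK293 cells on poly-D-lysine plates for 48 h, loaded with Fluo-4AM (2 µM, 45 min, dark, room temperature), in isotonic HEPES buffer pH 7.4. FlexStation 240 s run: 20 s baseline, compound added, calcimycin added at 180 s. ΔRFU expressed as % calcimycin, DMSO-subtracted. Screening N = 3. Dose-response curves fitted for logEC50 (N = 3 in duplicate or triplicate).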

[5] = biological target: T1, Transient receptor potential cation channel subfamily A member 1; assay: Agonist activity at human TRPA1 expressed in HEK293 cells assessed as increase in calcium influx by Fluo-3/acetoxymethyl ester dye based FLIPR analysis
[6] = test system: Transient receptor potential cation channel subfamily A member 1 (Homo sapiens), O75762 [F944A]; assay: Agonist activity at human TRPA1 Phe944Ala mutant expressed in HEK293 cells assessed as Ca2+ influx at 30 uM by fluorescence assay; in short: as §1
[7] = test system: Transient receptor potential cation channel subfamily A member 1 (Homo sapiens), O75762 [F909A]; assay: Agonist activity at human TRPA1 Phe909Ala mutant expressed in HEK293 cells assessed as Ca2+ influx at 30 uM by fluorescence assay; in short: as §1
[8] = biological target: T1, Transient receptor potential cation channel subfamily A member 1; assay: Agonist activity at human TRPA1 expressed in HEK293 cells assessed as increase in calcium influx by Calcium-5 dye based fluorescence assay
[9] = biological target: T1, Transient receptor potential cation channel subfamily A member 1; assay: Agonist activity at human TRPA1 expressed in CHO cells assessed as increase in calcium influx by Fluo-4-AM dye based fluorescence assay
[10] = test system: Transient receptor potential cation channel subfamily A member 1 (Homo sapiens), O75762 [F909A]; assay: Agonist activity at human TRPA1 Phe909Ala mutant expressed in HEK293 cells assessed as Ca2+ influx […] fluorescence assay; in short: as §1
[11] = test system: Transient receptor potential cation channel subfamily A member 1 (Homo sapiens), O75762 [C621A]; assay: Agonist activity at human TRPA1 […] mutant expressed in HEK293 cells assessed as Ca2+ influx […] by fluorescence assay; in short: as §1
[12] = test system: Transient receptor potential cation channel subfamily A member 1 (Homo sapiens), O75762 [F944A]; assay: Agonist activity at human TRPA1 Phe944Ala mutant expressed in HEK293 cells assessed as Ca2+ influx […] by fluorescence assay; in short: as §1
[13] = test system: Transient receptor potential cation channel subfamily A member 1 (Homo sapiens), O75762 [F944A]; assay: Agonist activity at human TRPA1 Phe944Ala mutant expressed in HEK293 cells assessed as Ca2+ influx at 100 uM by fluorescence assay
In short: (§2)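 HEK293 cells stably expressing hTRPA1 point mutants, made by FuGENE 6 transfection, G418 (0.5 mg ml-1) selection and single-cell cloning, grown in DMEM with 25 mM HEPES, 10% FBS and geneticin. Ca2+ influx was read by Fluo dye fluorescence at room temperature, with calcimycin added at the end. Response was ΔRFU as % of calcimycin, with the DMSO vehicle subtracted.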

[14] = biological target: T1, Transient receptor potential cation channel subfamily A member 1; assay: Agonist activity at human TRPA1 expressed in HEK293 assessed as increase in calcium influx by […]
[15] = test system: Transient receptor potential cation channel subfamily A member 1 (Homo sapiens), O75762 [F909A]; assay: Agonist activity at human TRPA1 Phe909Ala mutant expressed in HEK293 cells assessed as Ca2+ influx at 100 uM by fluorescence assay; in short: as §2
[16] = biological target: Transient receptor potential cation channel subfamily A member 1 (Mus musculus, UniProt Q8BLA8); assay: Agonist activity at mouse TRPA1 expressed in CHO cells assessed as increase in calcium influx by Fluo-3 based FLIPR analysis
Sequence of Transient receptor potential cation channel subfamily A member 1 (Mus musculus, UniProt Q8BLA8) (Q8BLA8 whole entry): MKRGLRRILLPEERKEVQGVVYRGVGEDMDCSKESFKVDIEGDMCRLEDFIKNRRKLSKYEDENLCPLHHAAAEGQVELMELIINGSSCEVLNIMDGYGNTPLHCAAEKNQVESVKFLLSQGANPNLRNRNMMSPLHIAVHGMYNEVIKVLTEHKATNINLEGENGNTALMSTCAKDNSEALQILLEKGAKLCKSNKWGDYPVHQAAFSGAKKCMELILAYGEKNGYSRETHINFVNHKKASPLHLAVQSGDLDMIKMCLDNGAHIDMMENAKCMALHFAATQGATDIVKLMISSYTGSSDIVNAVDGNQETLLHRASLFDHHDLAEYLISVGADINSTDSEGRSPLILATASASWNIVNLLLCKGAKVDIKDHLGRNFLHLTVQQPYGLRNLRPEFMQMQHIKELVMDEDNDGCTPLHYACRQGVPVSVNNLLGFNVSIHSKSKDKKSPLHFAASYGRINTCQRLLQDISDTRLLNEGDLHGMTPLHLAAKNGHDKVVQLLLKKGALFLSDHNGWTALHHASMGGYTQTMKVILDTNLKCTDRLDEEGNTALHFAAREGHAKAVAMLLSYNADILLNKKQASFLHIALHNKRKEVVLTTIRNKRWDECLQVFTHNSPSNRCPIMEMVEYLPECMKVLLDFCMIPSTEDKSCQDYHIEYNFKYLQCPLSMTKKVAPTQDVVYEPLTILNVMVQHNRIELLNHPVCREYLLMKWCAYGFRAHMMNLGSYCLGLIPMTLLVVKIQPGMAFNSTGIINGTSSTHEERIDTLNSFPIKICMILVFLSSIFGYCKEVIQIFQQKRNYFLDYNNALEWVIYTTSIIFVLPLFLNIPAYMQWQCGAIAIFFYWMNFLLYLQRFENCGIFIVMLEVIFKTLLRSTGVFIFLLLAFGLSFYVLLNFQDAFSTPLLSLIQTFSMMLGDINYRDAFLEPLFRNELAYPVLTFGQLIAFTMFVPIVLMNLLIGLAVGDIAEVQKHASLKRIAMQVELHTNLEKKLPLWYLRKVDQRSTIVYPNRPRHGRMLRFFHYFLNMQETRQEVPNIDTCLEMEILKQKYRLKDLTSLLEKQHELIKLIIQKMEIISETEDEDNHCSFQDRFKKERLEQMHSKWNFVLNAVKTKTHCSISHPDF

Sequence of Transient receptor potential cation channel subfamily A member 1 (Homo sapiens), O75762 [C621A] (O75762 whole entry C621A): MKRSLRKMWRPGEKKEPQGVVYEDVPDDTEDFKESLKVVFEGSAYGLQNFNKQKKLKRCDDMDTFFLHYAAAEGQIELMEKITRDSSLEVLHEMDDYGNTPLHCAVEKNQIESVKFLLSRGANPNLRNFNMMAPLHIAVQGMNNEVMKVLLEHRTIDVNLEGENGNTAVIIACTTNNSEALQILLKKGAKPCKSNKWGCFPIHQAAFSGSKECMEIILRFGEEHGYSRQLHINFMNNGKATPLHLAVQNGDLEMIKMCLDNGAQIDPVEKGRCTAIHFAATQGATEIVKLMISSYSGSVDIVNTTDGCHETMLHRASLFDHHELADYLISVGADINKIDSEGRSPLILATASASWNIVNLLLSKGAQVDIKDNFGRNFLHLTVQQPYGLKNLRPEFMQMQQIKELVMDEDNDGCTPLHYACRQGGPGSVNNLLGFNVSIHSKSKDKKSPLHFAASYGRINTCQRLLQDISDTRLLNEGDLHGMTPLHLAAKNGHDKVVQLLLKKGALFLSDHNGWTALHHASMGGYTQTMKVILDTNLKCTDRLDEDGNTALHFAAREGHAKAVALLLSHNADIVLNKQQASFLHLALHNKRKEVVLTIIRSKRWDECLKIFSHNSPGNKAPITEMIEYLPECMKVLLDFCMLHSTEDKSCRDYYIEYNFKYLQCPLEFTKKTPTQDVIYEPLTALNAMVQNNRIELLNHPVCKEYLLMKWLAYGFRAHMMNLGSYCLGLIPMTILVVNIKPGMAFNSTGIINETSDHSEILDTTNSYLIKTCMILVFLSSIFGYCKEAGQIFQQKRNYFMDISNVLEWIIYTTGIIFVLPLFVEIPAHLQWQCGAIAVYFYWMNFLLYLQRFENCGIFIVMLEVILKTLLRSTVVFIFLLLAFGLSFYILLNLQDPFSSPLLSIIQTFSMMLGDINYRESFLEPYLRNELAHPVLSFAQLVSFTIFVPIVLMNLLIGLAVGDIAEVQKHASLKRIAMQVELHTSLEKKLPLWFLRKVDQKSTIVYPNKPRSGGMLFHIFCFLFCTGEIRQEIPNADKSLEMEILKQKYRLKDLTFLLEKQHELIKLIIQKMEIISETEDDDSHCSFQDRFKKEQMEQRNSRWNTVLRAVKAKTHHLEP
Sequence of Transient receptor potential cation channel subfamily A member 1 (Homo sapiens), O75762 [F944A] (O75762 whole entry F944A): as the sequence (O75762 whole entry C621A) above, with A621C, F944A counted along it
Sequence of Transient receptor potential cation channel subfamily A member 1 (Homo sapiens), O75762 [F909A] (O75762 whole entry F909A): as the sequence (O75762 whole entry C621A) above, with A621C, F909A counted along it
T1 sequence (O75762 whole entry): as the sequence (O75762 whole entry C621A) above, with A621C counted along it

In the case of `O=C(O)c1cc([N+](=O)[O-])ccc1NCCCc1ccccc1` [5-NITRO-2-PHENYLPROPYLAMINOBENZOIC ACID [NPPB]], the EC50 [1] is reported as 0.32 µM, the Activity [2] is reported as “inactive” and the Activity [3] is reported as “Active”. For the same compound, the EC50 [4] was 0.6 µM.
For `CC(C)=CCC/C(C)=C/CC/C(C)=C/CSc1ccccc1C(=O)O` [SALIRASIB], the EC50 [5] was 7 µM, the Activity [2] was “inactive” and the Activity [3] was “Active”. For the same compound, the EC50 [4] was 0.8 µM.
For `CC(Cc1ccc(O)c(O)c1)C(C)Cc1ccc(O)c(O)c1` (stereo not drawn) [NORDIHYDROGUAIARETIC ACID], the Activity [6] was “inactive”, the Activity [7] was “Active” and the EC50 [4] was 35 µM. For the same compound, the EC50 [8] was 4.9 µM.
`CCCN(CCC)S(=O)(=O)c1ccc(C(=O)O)cc1` [PROBENECID] was tested, and the EC50 [9] was 4200 µM, the Activity [10] was “Active” and the Activity [11] was “inactive”. For the same compound, the Activity [12] was “inactive”.
With `C=CCc1ccc(O)c(OC)c1` [EUGENOL] the Activity [13] was “inactive”, the EC50 [14] was 261 µM and the Activity [15] was “Active”. The EC50 [4] was 168 µM.
In the case of `O=C/C=C/c1ccccc1`, the EC50 [16] is reported as 61 µM, the Activity [7] is reported as “Active” and the EC50 [4] is reported as 9 µM.
